Assay results published in ChEMBL document CHEMBL2401709 (J Med Chem, 2013).
Calls of active or inactive are those of the source. The calls are words filed in the database; no cut-off is given here.

tested on: G-361; assay: Induction of apoptosis in human G361 cells assessed as induction of caspase-3 clevage at 300 nM after 24 hrs by immunoblotting analysis; assay type: functional, cell-based; details: not given
Summary of the method: (§1)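 Treated G361 cells harvested into Laemmli sample buffer. Proteins resolved by SDS-PAGE and blotted to nitrocellulose. Membranes blocked, probed overnight with specific primary antibodies, then peroxidase-conjugated secondaries. ECL detection by CCD camera. Actin served as loading control.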

For `NC1CCC(Nc2nc(NCc3ccc(-c4ccsc4)nc3)c3ncn(C4CCCC4)c3n2)CC1` (stereo not given), the Activity was “Active”.

target: Cyclin-dependent kinase 2/cyclin E1 (Homo sapiens, UniProt P24941); assay: Inhibition of human recombinant CDK2/Cyclin E expressed in baculovirus infected sf9 cells using histone H1 as substrate; details: not given

In order of rising IC50:
1. NC1CCC(Nc2nc(NCc3ccc(-c4ccsc4)nc3)c3ncn(C4CCCC4)c3n2)CC1 (stereo not given)  18 nM
2. COc1ccccc1-c1ccc(CNc2nc(NC3CCC(N)CC3)nc3c2ncn3C2CCCC2)cc1 (stereo not given)  33 nM
3. CC(C)(O)CNc1nc(NCc2ccc(-c3ccco3)cc2)c2ncn(C3CCCC3)c2n1  478 nM

target: Cyclin-dependent kinase 1 (Homo sapiens, UniProt P06493); assay: Inhibition of human recombinant CDK1; details: not given
Sequence (P06493 whole entry): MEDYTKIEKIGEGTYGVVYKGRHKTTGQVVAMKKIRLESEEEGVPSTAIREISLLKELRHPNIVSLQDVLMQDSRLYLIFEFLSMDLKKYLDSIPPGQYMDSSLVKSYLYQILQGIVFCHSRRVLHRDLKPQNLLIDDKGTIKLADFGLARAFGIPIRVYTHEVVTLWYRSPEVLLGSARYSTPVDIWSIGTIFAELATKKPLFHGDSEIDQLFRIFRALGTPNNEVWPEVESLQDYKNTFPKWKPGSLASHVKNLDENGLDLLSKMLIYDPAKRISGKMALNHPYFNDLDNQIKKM

Work on `CC(C)(O)CNc1nc(NCc2ccc(-c3ccco3)cc2)c2ncn(C3CCCC3)c2n1` yielded an IC50 of over 999 nM.

tested on: HeLa; assay: Cytotoxicity against human HeLa cells assessed as growth inhibition after 72 hrs by calcein AM staining-based fluoroscence assay; assay type: functional, cell-based; details: not given

In order of falling IC50:
1. CC(C)(O)CNc1nc(NCc2ccc(-c3ccco3)cc2)c2ncn(C3CCCC3)c2n1  14800 nM
2. COc1ccccc1-c1ccc(CNc2nc(NC3CCC(N)CC3)nc3c2ncn3C2CCCC2)cc1 (stereo not given)  333 nM
3. NC1CCC(Nc2nc(NCc3ccc(-c4ccsc4)nc3)c3ncn(C4CCCC4)c3n2)CC1 (stereo not given)  75 nM

tested on: G-361; assay: Induction of apoptosis in human G361 cells assessed as caspase 3/7 activation using Ac-DEVD-AMC as substrate at 300 nM after 24 hrs by fluorimetry assay; assay type: functional, cell-based; details: not given

With `NC1CCC(Nc2nc(NCc3ccc(-c4ccsc4)nc3)c3ncn(C4CCCC4)c3n2)CC1` (stereo not given) the Activity was “Active”.

tested on: G-361; assay: Cytotoxicity against human G361 cells assessed as growth inhibition after 72 hrs by calcein AM staining-based fluoroscence assay; assay type: functional, cell-based; details: G-361, 72 h

In order of rising IC50:
1. NC1CCC(Nc2nc(NCc3ccc(-c4ccsc4)nc3)c3ncn(C4CCCC4)c3n2)CC1 (stereo not given)  272 nM
2. COc1ccccc1-c1ccc(CNc2nc(NC3CCC(N)CC3)nc3c2ncn3C2CCCC2)cc1 (stereo not given)  545 nM
3. CC(C)(O)CNc1nc(NCc2ccc(-c3ccco3)cc2)c2ncn(C3CCCC3)c2n1  17400 nM

tested on: G-361; assay: Induction of apoptosis in human G361 cells assessed as decrease in Mcl-1 protein level at 300 nM after 24 hrs by immunoblotting analysis; assay type: functional, cell-based; details: not given; summary of the method: as §1

With `NC1CCC(Nc2nc(NCc3ccc(-c4ccsc4)nc3)c3ncn(C4CCCC4)c3n2)CC1` (stereo not given) the Activity was “Active”.

tested on: G-361; assay: Induction of apoptosis in human G361 cells assessed as induction of caspase-7 clevage at 300 nM after 24 hrs by immunoblotting analysis; assay type: functional, cell-based; details: not given; summary of the method: as §1

In the case of `NC1CCC(Nc2nc(NCc3ccc(-c4ccsc4)nc3)c3ncn(C4CCCC4)c3n2)CC1` (stereo not given), the Activity is reported as “Active”.

tested on: G-361; assay: Induction of apoptosis in human G361 cells assessed as decrease in Mcl-1 at 300 nM after 24 hrs by immunoblotting analysis; assay type: functional, cell-based; details: not given; summary of the method: as §1

With `NC1CCC(Nc2nc(NCc3ccc(-c4ccsc4)nc3)c3ncn(C4CCCC4)c3n2)CC1` (stereo not given) the Activity was “Active”.

tested on: HCT-116; assay: Cytotoxicity against human HCT116 cells assessed as growth inhibition after 72 hrs by calcein AM staining-based fluoroscence assay; assay type: functional, cell-based; details: HCT-116, 72 h

In order of rising IC50:
1. NC1CCC(Nc2nc(NCc3ccc(-c4ccsc4)nc3)c3ncn(C4CCCC4)c3n2)CC1 (stereo not given)  145 nM
2. COc1ccccc1-c1ccc(CNc2nc(NC3CCC(N)CC3)nc3c2ncn3C2CCCC2)cc1 (stereo not given)  430 nM
3. CC(C)(O)CNc1nc(NCc2ccc(-c3ccco3)cc2)c2ncn(C3CCCC3)c2n1  16700 nM

tested on: G-361; assay: Induction of apoptosis in human G361 cells assessed as induction of caspase-9 clevage at 300 nM after 24 hrs by immunoblotting analysis; assay type: functional, cell-based; details: not given; summary of the method: as §1

`NC1CCC(Nc2nc(NCc3ccc(-c4ccsc4)nc3)c3ncn(C4CCCC4)c3n2)CC1` (stereo not given) was tested, and the Activity was “Active”.

tested on: HOS; assay: Cytotoxicity against human HOS cells assessed as growth inhibition after 72 hrs by calcein AM staining-based fluoroscence assay; assay type: functional, cell-based; details: not given

In order of rising IC50:
1. NC1CCC(Nc2nc(NCc3ccc(-c4ccsc4)nc3)c3ncn(C4CCCC4)c3n2)CC1 (stereo not given)  89 nM
2. COc1ccccc1-c1ccc(CNc2nc(NC3CCC(N)CC3)nc3c2ncn3C2CCCC2)cc1 (stereo not given)  150 nM
3. CC(C)(O)CNc1nc(NCc2ccc(-c3ccco3)cc2)c2ncn(C3CCCC3)c2n1  21400 nM

tested on: G-361; assay: Induction of apoptosis in human G361 cells assessed as caspase 9 activation using Ac-DEHD-AMC as substrate at 300 nM after 24 hrs by fluorimetry assay; assay type: functional, cell-based; details: in the assay text read “Ac-LEHD-AMC” for “Ac-DEHD-AMC”
Summary of the method: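 G361 lysates were made in CHAPS extraction buffer, pH 7.4, clarified at 10000g, and protein-equalized. They were incubated 24 h with 100 μM Ac-LEHD-AMC in 100 mM HEPES pH 7.5, 0.5 mM EDTA, 20% glycerol, 5 mM DTT. AMC fluorescence read at 355/460 nm (ex/em).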

In the case of `NC1CCC(Nc2nc(NCc3ccc(-c4ccsc4)nc3)c3ncn(C4CCCC4)c3n2)CC1` (stereo not given), the Activity is reported as “Active”.

tested on: MCF7; assay: Cytotoxicity against human MCF7 cells assessed as growth inhibition after 72 hrs by calcein AM staining-based fluoroscence assay; assay type: functional, cell-based; details: MCF7, 72 h

In order of falling IC50:
1. CC(C)(O)CNc1nc(NCc2ccc(-c3ccco3)cc2)c2ncn(C3CCCC3)c2n1  15300 nM
2. COc1ccccc1-c1ccc(CNc2nc(NC3CCC(N)CC3)nc3c2ncn3C2CCCC2)cc1 (stereo not given)  303 nM
3. NC1CCC(Nc2nc(NCc3ccc(-c4ccsc4)nc3)c3ncn(C4CCCC4)c3n2)CC1 (stereo not given)  100 nM

tested on: K562; assay: Cytotoxicity against human K562 cells assessed as growth inhibition after 72 hrs by calcein AM staining-based fluoroscence assay; assay type: functional, cell-based; details: K562, 72 h

In order of falling IC50:
1. CC(C)(O)CNc1nc(NCc2ccc(-c3ccco3)cc2)c2ncn(C3CCCC3)c2n1  16800 nM
2. COc1ccccc1-c1ccc(CNc2nc(NC3CCC(N)CC3)nc3c2ncn3C2CCCC2)cc1 (stereo not given)  347 nM
3. NC1CCC(Nc2nc(NCc3ccc(-c4ccsc4)nc3)c3ncn(C4CCCC4)c3n2)CC1 (stereo not given)  150 nM

tested on: G-361; assay: Induction of apoptosis in human G361 cells assessed as induction of PARP-1 clevage at 300 nM after 24 hrs by immunoblotting analysis; assay type: functional, cell-based; details: not given; summary of the method: as §1

With `NC1CCC(Nc2nc(NCc3ccc(-c4ccsc4)nc3)c3ncn(C4CCCC4)c3n2)CC1` (stereo not given) the Activity was “Active”.
